Shown are actives, neighbours in structure and some others; about 5% of the full set was active somewhere.
XBP1 UPR activ: activators of adaptive arm of unfolded protein response (XBP1). CHO-XBP1 luciferase reporter, IRE1-XBP1 UPR activation, luminescence; percent of tunicamycin response, DMSO as zero. activation, % at 20 µM. 0.33% of 330,000 active;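 active means versus positive control, 20 µM dose yields 30% or more activation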;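 further: 100% = tunicamycin at 10 µg/mL and 0% = DMSO only wells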
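incubation = overnight seeding at 37 °C, 6 h compound treatment at 37 °C | assay system = CHO-XBP1 cells stably carrying IRE1-XBP1-driven luciferase reporter | input = 1000 cells per well | detection = luciferase luminescence | dosing = single point, 20 µM final compound, 1% DMSO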
T cruzi inh: T. cruzi replication inhibition. T. cruzi beta-gal in NIH3T3, luminescence, 90 h. inhibition, % (concentration not given with the values). 1.4% of 300,000 active. AID 1885;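 active means mean inhibition across valid replicates above about 55%, limit read from the data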;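 further: signal also drops with host cell toxicity which is not excluded here; 0% = plate median of DMSO wells and 100% = zero luminescence signal; higher percent means less beta-gal luminescence so fewer parasites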
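System: Mouse NIH/3T3 fibroblasts infected with β-gal-expressing T. cruzi Tulahuen C4 | Quantity: NIH/3T3 cells, 5,000 per well | Reagent: 5000 reporter trypomastigotes per well | Dosing: Compound pinned at 50 nL/well, DMSO | Schedule: 3 h host attachment, then at least 90 h co-culture | Detection: GalScreen luminescence, 60 min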
Beta apoptosis: beta cell apoptosis inhibition; INS-1E cytokine-induced death, ATP luminescence, 48 h; percent of positive-control rescue, neutral wells zero; protection from apoptosis, % (concentration not given with the values); 0.8% of 300,000 active;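 active means Every replicate reaches about 75%, or at least half do and their mean reaches it too, limit read from the data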;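 further: 0% = cytokine-treated negative control wells and 100% = positive control rescue; higher means more ATP so stronger rescue from cytokine killing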
CHOP UPR activ: activators of apoptotic arm of unfolded protein response (CHOP) | 0.34% of 330,000 active | activation, % at 10 µM | CHO-CHOP luciferase reporter, UPR activation, luminescence; percent of tunicamycin response over DMSO baseline;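 active means at 10 µM dose, activation of 40% or more, normalized to positive control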;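 further: 100% = tunicamycin at 10 µg/mL and 0% = DMSO alone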
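Dosing – one dose, 10 µM in 0.5% DMSO · System – CHO-CHOP cells, stable luciferase reporter of PERK-eIF2a-CHOP signalling · Input – 500 cells/well · Control set – tunicamycin 10 µg/mL final as positive, DMSO-only wells as negative · Timing – 6 h compound treatment, 37 °C · Measure – % activation vs tunicamycin · Technique – luminescence read with Steady-Glo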
CSC inhib: cancer stem cell inhibition; cancer stem cell-like cells viability, luminescence; inhibition, % at 7.5 µM; 1.1% of 300,000 active; AID 2717; in the data active means inhibition above about 75%; tested in HMLE shEcad cells
Mdm2-MdmX inh: inhibitors of human Mdm2/MdmX interaction; SaOS-2 split-luciferase Mdm2/MdmX complementation, luminescence; inhibition, % at 8 µM; 3% of 330,000 active; AID 485346;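 active means inhibition of at least 50% at 8 µM in the primary screen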
Mdm2 MdmX conf: human Mdm2/MdmX binding inhibition, confirmed. inhibition, % at 8 µM. luminescent assay. shares compounds with Mdm2-MdmX inh. 55% of 10,000 active; in the data active means inhibition above about 40%
FLuc counter: counter-screen for Mdm2/MdmX inhibitors: full-length luciferase; shares compounds with Mdm2-MdmX inh; 77% of 6,200 active; AID 504607; SaOS-2 full-length luciferase counterscreen, luminescence; inhibition, % at 8 µM;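 active means mean inhibition at 8 µM reaching about 37%, which flags the compound as non-specific, limit read from the data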;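 further: p53-null SaOS-2 cells with luciferase driven by a doxycycline-inducible promoter; compound on cells about two nights before reading with doxycycline added after day one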
Numbers without * were called inactive.

For CC(=O)N(/N=C1\Sc2ccccc2C1=O)c1ccc(C)cc1C the results were XBP1 UPR activ -6, T cruzi inh -16, Beta apoptosis -2, CHOP UPR activ -8, CSC inhib -2, Mdm2-MdmX inh 65*, Mdm2 MdmX conf 76* and FLuc counter 107*.
For CCOC(=O)c1cc(CC)sc1NC(=O)COc1ccc2c(C)cc(=O)oc2c1 the results were XBP1 UPR activ 3, T cruzi inh 6, Beta apoptosis -10, CHOP UPR activ -2, CSC inhib 2, Mdm2-MdmX inh 82*, Mdm2 MdmX conf 43* and FLuc counter 46*.
Screening CCc1ccc(N(CC(=O)NCCc2ccccc2)C(=O)CCC(=O)Nc2ccccn2)cc1 returned XBP1 UPR activ -1, T cruzi inh 11, Beta apoptosis -1, CHOP UPR activ -1 and Mdm2-MdmX inh 22.
Screening NC(=O)c1ccccc1Nc1nc2nc3ccccc3c(=O)n2cc1Br returned XBP1 UPR activ 5, T cruzi inh 2, Beta apoptosis -1, CHOP UPR activ 5, CSC inhib 15, Mdm2-MdmX inh 74* and Mdm2 MdmX conf -5.
O=C(CCl)N(Cc1cc(=O)[nH]c2ccccc12)c1ccccc1 was read as XBP1 UPR activ -10, T cruzi inh 10, Beta apoptosis -17, CHOP UPR activ -2, CSC inhib 45, Mdm2-MdmX inh 100*, Mdm2 MdmX conf 100* and FLuc counter 53*.
Screening C(=N\Nc1ccc2ccccc2n1)/c1ccc2c(c1)OCCO2 returned XBP1 UPR activ -10, T cruzi inh 23, Beta apoptosis 1, CHOP UPR activ -8, CSC inhib 11, Mdm2-MdmX inh 69*, Mdm2 MdmX conf 79* and FLuc counter 98*.
Screening CCc1nc(N2CCN(C(=O)c3ccccc3)CC2)c2c3c(sc2n1)CCCC3 returned XBP1 UPR activ -1, T cruzi inh 33, CHOP UPR activ -3 and Mdm2-MdmX inh 22.
For Cc1sc2nc(CSc3ccccc3)nc(N3CCC(C(N)=O)CC3)c2c1C the results were XBP1 UPR activ 14, T cruzi inh 19, Beta apoptosis 0, CHOP UPR activ 1, CSC inhib 20 and Mdm2-MdmX inh -2.
Screening COc1cc2c(ccc3cc(OC)c(OC)c(O)c32)cc1O returned XBP1 UPR activ -4, T cruzi inh 18, Beta apoptosis 10, CHOP UPR activ -1, CSC inhib -5, Mdm2-MdmX inh 74*, Mdm2 MdmX conf 38 and FLuc counter 31.
`C=CCn1c(=O)c(C(=O)Nc2cccnc2)c(O)c2ccccc21` gave XBP1 UPR activ 0, T cruzi inh -8, Beta apoptosis -2, CHOP UPR activ 4, CSC inhib 30, Mdm2-MdmX inh 68* and Mdm2 MdmX conf 3.
CCOC(=O)C1=C(c2ccccc2)O/C(=C(/C#N)C(F)(F)F)S1 was read as XBP1 UPR activ -2, T cruzi inh 70*, Beta apoptosis 116*, CHOP UPR activ 54*, CSC inhib 56, Mdm2-MdmX inh 101*, Mdm2 MdmX conf 99* and FLuc counter 0.
CC1(C)Cc2ccccc2C(Nn2cnnc2)=N1 was read as XBP1 UPR activ 1, T cruzi inh 1, Beta apoptosis -3, CHOP UPR activ 1, CSC inhib -3 and Mdm2-MdmX inh -22.
Screening O=C(NNC(=O)C12CC3CC(CC(C3)C1)C2)c1ccccc1F returned XBP1 UPR activ 0, T cruzi inh -1, Beta apoptosis 9, CHOP UPR activ 2, CSC inhib 0 and Mdm2-MdmX inh -40.

Bioassay records: PubChem BioAssay, several laboratories
